In assay [1] the test system is C6. Briefly: Cytotoxicity against rat C6 cells after 72 hrs by MTT assay. The class given is functional, cell-based. To be noted: C6, 72 h. An outline of the steps: (§1)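 Cells exposed to 0.0001–10 μM for 72 h. Viability by MTT conversion, expressed as % of cells viable. IC50 taken as the concentration giving 50% inhibition of survival, from concentration–viability profiles. Three independent experiments, each in duplicate, averaged.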
In general terms: Formazan colour is commonly taken as a measure of viable cells.

Assay [2] has as its system MCF7. Put plainly: Cell cycle arrest in human MCF7 cells assessed as accumulation at G0/G1 phase at 5 uM after 24 hrs by propidium iodide staining-based FACS flow cytometric analysis (reference value: 64.34%). The class given is functional. For orientation: A flow cytometer gives signals particle by particle.
Assay [3] concerns MCF7. Put plainly: Cytotoxicity against human MCF7 cells assessed as cell survival at 0.0001 to 10 uM by MTT assay. It is filed as functional, cell-based. To be noted: TDE = time-dependent effect. Summed up:
(§2)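 Cells seeded at 10,000 per well and treated with 0.0001–10 μM. Incubated at 37 °C in CO2 for 24, 48 or 72 h. Viable cells measured by MTT conversion. Time course shown at a fixed 0.01 μM.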

Assay [4] relates to A2780. Put plainly: Cytotoxicity against human A2780 cells after 72 hrs by MTT assay. The class given is functional, cell-based. To be noted: A2780, 72 h. Summed up:
as §1

In assay [5] the test system is C6. Put plainly: Cytotoxicity against rat C6 cells assessed as cell survival after 24 to 72 hrs by MTT assay. The class given is functional, cell-based. Summed up:
as §2

Assay [6] deals with HepG2. Briefly: Cytotoxicity against human HepG2 cells after 72 hrs by MTT assay. The class given is functional, cell-based. To be noted: HepG2, 72 h. An outline of the steps:
as §1

Assay [7] relates to MCF7. Put plainly: Cell cycle arrest in human MCF7 cells assessed as accumulation at G2/M phase at 5 uM after 24 hrs by propidium iodide staining-based FACS flow cytometric analysis (reference value: 25.92%). The class given is functional.
Assay [8] deals with MCF7. Put plainly: Cytotoxicity against human MCF7 cells after 72 hrs by MTT assay. It is filed as functional, cell-based. To be noted: MCF7, 72 h. Summed up: as §1
The subject of assay [9] is C6. Put plainly: Induction of apoptosis in rat C6 cells assessed as fragmentation of mitochondrial network at 50 nM after 72 hrs by MitoTracker Red CMXRos staining-based fluorescence microscopy. It is filed as functional, cell-based. An outline of the steps: (§3)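 C6 glioma cells seeded at 100,000 per well and treated 72 h at 37 °C, 5% CO2, with 50 nM or 1 μM depending on compound. Mitochondria stained with 25 nM MitoTracker Red CMXRos and network morphology imaged against untreated controls. Over 10 cells examined per experiment, 3 independent experiments.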

For assay [10], the system named is A2780. Put plainly: Cytotoxicity against human A2780 cells assessed as cell survival after 24 to 72 hrs by MTT assay. The class given is functional, cell-based. An outline of the steps: as §2
The subject of assay [11] is MCF7. Briefly: Cell cycle arrest in human MCF7 cells assessed as accumulation at S phase at 5 uM after 24 hrs by propidium iodide staining-based FACS flow cytometric analysis (reference value: 9.74%). The class given is functional.
Assay [12] concerns MCF7. Briefly: Cytotoxicity against human MCF7 cells assessed as cell survival after 24 to 72 hrs by MTT assay. The class given is functional, cell-based. Summed up:
as §2

Assay [13] relates to C6. Put plainly: Cytotoxicity against rat C6 cells assessed as cell survival at 0.0001 to 10 uM by MTT assay. The class given is functional, cell-based. To be noted: TDE = time-dependent effect. An outline of the steps: as §2
For assay [14], the system named is HepG2. Briefly: Cytotoxicity against human HepG2 cells assessed as cell survival after 24 to 72 hrs by MTT assay. It is filed as functional, cell-based. An outline of the steps:
as §2

The test system of assay [15] is HepG2. Put plainly: Cytotoxicity against human HepG2 cells assessed as cell survival at 0.0001 to 10 uM by MTT assay. The class given is functional, cell-based. To be noted: TDE = time-dependent effect. Summed up: as §2
Assay [16] concerns MCF7. Put plainly: Induction of mitochondrial membrane depolarization in human MCF7 cells after 72 hrs by JC-1 staining-based FACS flow cytometric analysis (reference value: 1%). The class given is functional.
Assay [17] concerns A2780. Briefly: Cytotoxicity against human A2780 cells assessed as cell survival at 0.0001 to 10 uM by MTT assay. It is filed as functional, cell-based. To be noted: TDE = time-dependent effect. An outline of the steps: as §2
Assay [18] has as its system A2780. Briefly: Selectivity ratio of IC50 for human A2780 cells to IC50 for rat C6 cells. The class given is functional. An outline of the steps: (§4)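 Ratio of two 72 h IC50 values, each from the same MTT viability assay. A2780, MCF-7, HepG2 and rat C6 glioma cells were treated at 0.0001–10 μM. Percent viability was calculated and IC50 taken as the concentration giving 50% survival inhibition. Means are from three independent experiments run in duplicate.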

Assay [19] concerns HepG2. Briefly: Selectivity ratio of IC50 for human MCF7 cells to IC50 for human HepG2 cells. The class given is functional. Summed up:
as §4

In assay [20] the test system is A2780. Briefly: Selectivity ratio of IC50 for human A2780 cells to IC50 for human HepG2 cells. It is filed as functional. An outline of the steps:
as §4

Assay [21] relates to C6. Put plainly: Selectivity ratio of IC50 for human MCF7 cells to IC50 for rat C6 cells. The class given is functional. An outline of the steps:
as §4

Assay [22] concerns MCF7. Briefly: Cell cycle arrest in human MCF7 cells assessed as accumulation at S phase at 0.05 uM after 24 hrs by propidium iodide staining-based FACS flow cytometric analysis (reference value: 9.74%). The class given is functional.
Assay [23] deals with MCF7. Put plainly: Cell cycle arrest in human MCF7 cells assessed as accumulation at G0/G1 phase at 0.05 uM after 24 hrs by propidium iodide staining-based FACS flow cytometric analysis (reference value: 64.34%). The class given is functional.
In assay [24] the test system is MCF7. Put plainly: Cell cycle arrest in human MCF7 cells assessed as accumulation at G2/M phase at 0.05 uM after 24 hrs by propidium iodide staining-based FACS flow cytometric analysis (reference value: 25.92%). It is filed as functional.
Assay [25] has as its system C6. Put plainly: Induction of apoptosis in rat C6 cells assessed as fragmentation of mitochondrial network at 1 uM after 72 hrs by MitoTracker Red CMXRos staining-based fluorescence microscopy. It is filed as functional, cell-based. An outline of the steps: as §3

The source made the active and inactive calls. The calls are words filed in the database; no cut-off is given here.

By IC50 is commonly meant the concentration that gives 50% inhibition.

For `CC(C)[C@@H]1NC(=O)[C@H](C)OC(=O)[C@@H](C(C)C)NC(=O)[C@@H](C(C)C)OC(=O)[C@H](C(C)(C)O)NC(=O)[C@H](C)OC(=O)[C@@H](C(C)C)NC(=O)[C@@H](C(C)C)OC(=O)[C@H](C(C)C)NC(=O)[C@H](C)OC(=O)[C@@H](C(C)C)NC(=O)[C@@H](C(C)C)OC1=O`, the IC50 in assay [1] worked out at 2.9 nM; in [4], 2510 nM; in assay [6], 4.9 nM; in [8] it was 3910 nM. Also, the Activity was 57.53% in assay [2]; “tde” in assay [3]; “Dose-dependent effect” in assay [5]; 16.9% in assay [7]; “Dose-dependent effect” in [10]; 25.57% in assay [11]. Further, the Activity result in assay [12] is “Dose-dependent effect”; in [13] it was “tde”; in [14], “Dose-dependent effect”; in assay [15], “tde”; in assay [16] it was 15.6%; in [17], “tde”. Also, the result in assay [9] was Active.
As to `CC(C)[C@@H]1NC(=O)[C@H](C)OC(=O)[C@@H](C(C)C)NC(=O)[C@@H](C(C)C)OC(=O)[C@H](C(C)C)NC(=O)[C@H](C)OC(=O)[C@@H](C(C)C)NC(=O)[C@@H](C(C)C)OC(=O)[C@H](C(C)C)NC(=O)[C@H](C)OC(=O)[C@@H](C(C)C)NC(=O)[C@@H](C(C)C)OC1=O` [VALINOMYCIN], the IC50 in [1] worked out at 0.4 nM; in [4], 2180 nM; in [6], 0.8 nM; in assay [8] it was 1770 nM. Besides, the “Ratio IC50” value in assay [18], in [19], in [20] and in assay [21] was 3 in each case. The Activity in [2] was 56.07%; in assay [3] it was “tde”; in assay [5] it was “Dose-dependent effect”; in assay [7], 18.15%; in assay [10] it was “Dose-dependent effect”; in assay [11], 25.79%. The Activity entry in assay [12] is “Dose-dependent effect”; in assay [13], “tde”; in [14] it was “Dose-dependent effect”; in assay [15] it was “tde”; in [16] it was 16%; in assay [17], “tde”. Moreover, in assay [9], the result was Active.
As for `CC(C)[C@@H]1NC(=O)[C@H](C)OC(=O)[C@@H](C(C)C)NC(=O)[C@@H](C(C)C)OC(=O)[C@H](C(C)C)NC(=O)[C@H](C)OC(=O)[C@@H](C(C)(C)O)NC(=O)[C@@H](C(C)C)OC(=O)[C@H](C(C)C)NC(=O)[C@H](C)OC(=O)[C@@H](C(C)C)NC(=O)[C@@H](C(C)C)OC1=O`, the IC50 was found to be 2.4 nM in assay [1], 4530 nM in assay [4], 4.3 nM in assay [6] and 3850 nM in assay [8]. The Activity entry in [3] was “tde”; in assay [5] it was “Dose-dependent effect”; in [10], “Dose-dependent effect”; in assay [12] it was “Dose-dependent effect”; in [13] it was “tde”; in assay [22], 23.07%. For the same compound, the Activity entry in assay [14] was “Dose-dependent effect”; in assay [23] it was 55.44%; in assay [15] it was “tde”; in assay [16], 12.1%; in assay [17], “tde”; in [24], 21.49%. In addition, the result in assay [9] was Active.
`CC(C)[C@@H]1NC(=O)[C@H](C)OC(=O)[C@@H](C(C)C)NC(=O)[C@@H](C(C)(C)O)OC(=O)[C@H](C(C)C)NC(=O)[C@H](C)OC(=O)[C@@H](C(C)C)NC(=O)[C@@H](C(C)C)OC(=O)[C@H](C(C)C)NC(=O)[C@H](C)OC(=O)[C@@H](C(C)C)NC(=O)[C@@H](C(C)C)OC1=O`: the half-inhibitory concentration (IC50) in assay [1] is 175 nM; in assay [4] it was over 10000 nM; in assay [6], 197 nM; in assay [8] it was over 10000 nM. The result in [25] was Active. The Activity is 55.63% in [2]; 19.76% in assay [7]; 24.6% in assay [11]; “tde” in [13]; 8.9% in assay [16].

Values taken from ChEMBL document CHEMBL3098060, “Antitumor potential of conjugable valinomycins bearing hydroxyl sites: in vitro studies” (ACS Med Chem Lett, 2013).
